In the library only some 1.8% were active in any assay of this set; here they are far more common.
procasp3 activ = activators of human procaspase-3 D3A mutant, primary screen, biochemical, absorbance, PC-3 D3A mutant, single concentration; hit rate 0.11% among 330,000; activation, % at 8.5 µM; Caspase-3 (Homo sapiens), P42574; recombinant procaspase-3 D3A, Ac-DEVD-pNA absorbance 405 nm;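 active = activation above the mean of all tested compounds plus 3 SD, cut at about 21% in these data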
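Assay system – Procaspase-3 D3A mutant · Benchmarks – DMSO low control, extra-enzyme high control · Technique – 405 nm absorbance of p-nitroaniline, reads at 0 and 120 min · Doses – 8.5 µM nominal · Measure – % activation between DMSO and enzyme-spiked controls · Also added – Ac-DEVD-pNA chromogenic peptide substrate · Schedule – 1 h compound preincubation, 2 h substrate hydrolysis at 25 °C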
EBNA-1 inhibitor = EBNA-1 DNA-binding inhibitors, primary screen, biochemical, fluorescence polarization | inhibition, % at 14.8 µM | hit rate 0.34% among 300,000; in the data active = inhibition above about 28%
Apaf-1 inh = inhibitors of human Apaf-1 apoptosome, primary screen, biochemical, DEVD-Rh110 fluorescence, uHTS | Apoptotic protease-activating factor 1 (Homo sapiens), O14727 | reconstituted apoptosome caspase-3 activity | inhibition, % at 20 µM | hit rate 0.71% among 330,000; active = inhibition of at least 40% at 20 µM
Target sequence (O14727 whole entry, looked up): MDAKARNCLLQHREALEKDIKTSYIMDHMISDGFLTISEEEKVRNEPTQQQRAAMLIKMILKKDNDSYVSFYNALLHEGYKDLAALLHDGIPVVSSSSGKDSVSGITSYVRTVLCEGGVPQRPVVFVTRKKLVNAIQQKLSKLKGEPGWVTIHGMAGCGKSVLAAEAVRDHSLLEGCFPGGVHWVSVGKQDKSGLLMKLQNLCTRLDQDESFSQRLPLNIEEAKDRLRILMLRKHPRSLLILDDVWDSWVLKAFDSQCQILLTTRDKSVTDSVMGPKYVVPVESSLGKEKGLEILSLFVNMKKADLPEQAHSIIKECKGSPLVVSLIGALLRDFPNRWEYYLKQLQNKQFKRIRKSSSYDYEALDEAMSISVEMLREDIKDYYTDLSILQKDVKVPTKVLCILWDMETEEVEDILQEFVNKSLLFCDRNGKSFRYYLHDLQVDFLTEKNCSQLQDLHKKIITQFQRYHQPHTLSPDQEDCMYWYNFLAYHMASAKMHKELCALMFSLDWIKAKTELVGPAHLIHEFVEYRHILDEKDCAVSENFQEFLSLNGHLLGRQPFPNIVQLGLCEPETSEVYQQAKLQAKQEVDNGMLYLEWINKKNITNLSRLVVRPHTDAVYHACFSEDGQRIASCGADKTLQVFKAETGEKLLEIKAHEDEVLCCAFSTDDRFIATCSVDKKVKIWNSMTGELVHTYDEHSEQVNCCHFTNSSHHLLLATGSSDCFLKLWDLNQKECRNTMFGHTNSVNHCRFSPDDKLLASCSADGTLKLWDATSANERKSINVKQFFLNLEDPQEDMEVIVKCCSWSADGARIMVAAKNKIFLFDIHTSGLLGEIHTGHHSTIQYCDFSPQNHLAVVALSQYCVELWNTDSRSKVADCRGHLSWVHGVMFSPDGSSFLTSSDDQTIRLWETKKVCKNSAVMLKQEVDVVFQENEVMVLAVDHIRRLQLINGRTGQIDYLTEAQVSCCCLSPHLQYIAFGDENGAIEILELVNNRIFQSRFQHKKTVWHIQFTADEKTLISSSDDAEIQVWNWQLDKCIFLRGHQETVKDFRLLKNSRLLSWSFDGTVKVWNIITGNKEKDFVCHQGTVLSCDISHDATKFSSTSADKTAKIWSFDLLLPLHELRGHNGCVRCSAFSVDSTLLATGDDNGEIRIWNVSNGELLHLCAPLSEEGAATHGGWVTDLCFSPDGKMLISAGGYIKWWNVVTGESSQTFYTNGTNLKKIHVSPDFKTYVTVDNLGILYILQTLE
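Material: reconstituted apoptosome with Apaf-1, cytochrome c, caspase-9, procaspase-3, dATP / Buffer or medium: pH 7.5 Hepes buffer with CHAPS, BSA, DTT / Also added: cytochrome c with DEVD-Rh110 / Schedule: compound with Apaf-1, dATP, procaspase-3 30 min, then 50 min reaction, room temperature / Technique: rhodamine 110 fluorescence at Ex 480/Em 540 nm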
ZTA counter = counter-screen for EBNA-1 inhibitors: inhibitors of Epstein-Barr virus ZTA; P03206; ZTA-DNA binding, fluorescence polarization; inhibition, % at 11 µM; hit rate 0.15% among 320,000; AID 2234; in the data active = inhibition above about 33%
GSTO1 inh = inhibitors of recombinant GSTO1, primary screen, counter-screen for RBBP9 inhibitor project, biochemical, fluorescence polarization; hit rate 1.1% among 300,000; Glutathione S-transferase omega-1 (Homo sapiens), P78417; inhibition, % at 5.96 µM; activity-based probe fluorescence polarization; AID 1974, 2009;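 active = inhibition above the campaign mean inhibition plus 3 SD, cut at about 35% in these data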
proCasp7 act = procaspase-7 activators, primary screen, counter-screen for procaspase-3 activator project, biochemical, absorbance, HTS, human | Caspase-7 (Homo sapiens), P55210 | recombinant procaspase-7, Ac-DEVD-pNA absorbance 405 nm; D23A/D198A/D206A triple mutant, cannot self-cleave; scale: DMSO 0, 5 µM enzyme 100 | activation, % at 8.5 µM | hit rate 0.093% among 330,000;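 active = percent activation above the screen-wide mean plus 3 SD, cut at about 25% in these data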
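System: Procaspase-7 triple mutant (PC-7 D3A); measure: % activation from two-timepoint absorbance difference, scaled to controls; times: 1 h compound preincubation, 2 h substrate cleavage, 25 °C; also added: Ac-DEVD-pNA substrate, 400 µM as added; measured by: Epi-absorbance of released pNA at 405 nm, two timepoints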
EBNA-1 inh conf = EBNA-1 DNA-binding inhibitors, retest, confirmation, biochemical, fluorescence polarization, triplicate; Recombinant EBNA-1 DBD, Cy5-DNA fluorescence polarization; hit rate 35% among 830; shares compounds with EBNA-1 inhibitor; inhibition, % at 14.8 µM; AID 2292, 2010;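 active = mean inhibition across replicates above a set limit taken from the earlier primary screen, cut at about 28% in these data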
ZTA DNA inh trip = EBV Zta DNA binding inhibitors, counter-screen for EBNA-1 inhibitor project, biochemical, fluorescence polarization, triplicate. Zta-ZRE DNA binding, Cy5 fluorescence polarization. AID 2328, 2010. 830 tested, under 10 active. inhibition, % at 11.1 µM. shares compounds with EBNA-1 inhibitor;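 active = mean inhibition over triplicates above a set limit taken from the primary EBNA-1 screen, cut at about 37% in these data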;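 also: purified full length Zta protein with Cy5 labeled ZRE DNA probe; inhibitors lower polarization by freeing the labeled DNA probe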
Numbers stand for hits; - = inactive; . = no result given.

SMILES	procasp3 activ	EBNA-1 inhibitor	Apaf-1 inh	ZTA counter	GSTO1 inh	proCasp7 act	EBNA-1 inh conf	ZTA DNA inh trip
CCOC(=O)C1=C(COC(=O)c2sccc2C)NC(=O)NC1C (configuration not stated)	-	.	-	-	.	-	.	.
Cn1nnnc1SCc1ccc(C(=O)Nc2ccc(Br)cc2)cc1	-	39	-	-	-	-	-	-
COc1ccc(N2CCN(C(=O)CCS(=O)(=O)c3ccc4c(c3)CCN4C(=O)C3CC3)CC2)cc1	-	-	-	-	-	-	.	.
COc1ccc(S(=O)(=O)N2CCC(C(=O)NCCC(=O)Nc3cccc(Cl)c3)CC2)cc1	-	-	-	-	-	-	.	.
O=[N+]([O-])c1ccc(O)c(/C=N/n2cnc3ccccc32)c1	-	-	-	-	-	-	.	.
COC(=O)c1ccc2nc(NC(=O)CCS(=O)(=O)c3ccccc3)sc2c1	-	44	-	-	-	-	52	-
CCCCN1C(N)=NC[C@@H]1Cc1ccc(O)cc1	-	-	-	-	-	-	.	.
Cc1cc(C)c2cccc(NC(=S)NC(=O)c3ccccc3)c2n1	-	34	-	-	-	-	28	-
CCCCOc1ccc(C(=O)Nc2ccc(C)cc2[N+](=O)[O-])cc1	-	34	-	-	-	-	-	-
Cc1ccc(S(=O)(=O)Nc2ccc(C(=O)NCCCn3ccnc3)cc2)cc1[N+](=O)[O-]	-	.	-	-	.	-	.	.
Fc1ccc(NC(=S)Nc2ccccc2Cl)cc1	-	-	-	-	-	-	.	.
CCOC(=O)C1=C(C)c2ccccc2OC1(CC)C(=O)OCC (configuration not stated)	-	.	-	.	.	-	.	.
COc1cccc(OC)c1C(=O)Nc1nc2cc3c(cc2s1)OCO3	-	33	-	-	-	-	60	-
COc1ccc(N2CCN(C(=S)Nc3ccc(F)cc3)CC2)cc1	-	34	-	-	-	-	-	-
C=CC[C@@H](Cc1ccc(F)cc1)C(=O)OC[C@H]1CCCN1C(=O)[C@H](CC=C)CC(=O)N[C@H](CO)Cc1ccccc1	-	.	-	.	.	-	.	.
CCn1cc(/C=N/NC(=O)c2cc3c(ccc4ccccc43)o2)c2ccccc21	-	62	-	-	-	-	-	-
COc1ccc(Cl)cc1NC(=O)CN1CCN(S(=O)(=O)c2ccc(F)cc2)CC1	-	44	-	-	-	-	91	-
COc1cccc(CNc2ccc(N3CCCCC3)cc2)c1OC	-	-	-	-	-	-	.	.
O=C(NC1CCCC1)c1ccc(COc2ccccc2Br)o1	-	-	-	-	-	-	.	.
COc1ccc(NC(=O)CN2C(=O)NC(CC(C)C)C2=O)cc1S(=O)(=O)N1CCOCC1 (configuration not stated)	-	.	-	-	.	-	.	.
CC(C)Cn1cc(C(=O)NCc2cccs2)c2c3ccccc3n(C)c2c1=O	-	38	-	-	-	-	-	-
Cc1ccccc1CN1CCN(Cc2cc(=O)c3ccccc3[nH]2)CC1CCO (configuration not stated)	-	-	-	-	-	-	.	.
CC(=O)Nc1ccc(Sc2ccccc2C(=O)Nc2ccc(F)cc2)cn1	-	-	-	-	-	-	.	.
Cc1cc(NC(=O)COC(=O)c2oc3c(ccc4ccccc43)c2C)no1	-	50	-	-	-	-	56	-
COc1cc(/C=N/NC(=O)c2nc(-c3ccccc3)n(-c3ccccc3)n2)ccc1O	-	-	-	-	-	-	.	.
SMILES	procasp3 activ	EBNA-1 inhibitor	Apaf-1 inh	ZTA counter	GSTO1 inh	proCasp7 act	EBNA-1 inh conf	ZTA DNA inh trip
O=C(NCCOc1ccccc1)c1cc(S(=O)(=O)N2CCOCC2)ccc1F	-	-	-	-	-	-	.	.
CC(C)c1ccccc1OCC(=O)Nc1ccccc1C(=O)N1CCOCC1	-	-	-	-	-	-	.	.
O=C(COc1cccc(C(F)(F)F)c1)Nc1ccc(S(=O)(=O)N2CCCCC2)cc1	-	-	-	-	-	-	.	.
Cc1ccc(N2C(=O)CC(N(CCc3ccccc3)C(=S)Nc3ccc(N(C)C)cc3)C2=O)cc1 (configuration not stated)	-	57	-	-	-	-	-	-
COc1ccc(NS(=O)(=O)c2cccc(C(=O)NNC(=O)c3cncc(Br)c3)c2)cc1	-	-	-	-	-	-	.	.
COc1cc2c(cc1OC)CN(C(=S)Nc1ccc(Cl)cc1)CC2	-	-	-	-	-	-	.	.
O=C1CC(SC(=NCc2ccc3c(c2)OCO3)Nc2ccccc2)C(=O)N1c1ccccc1 (configuration not stated)	-	44	-	-	-	-	-	-
CCOC(=O)C(Cc1ccc(NC(=O)/C(=C/c2ccccc2)NC(=O)c2ccccc2)cc1)N1C(=O)c2ccccc2C1=O (configuration not stated)	-	41	-	-	-	-	-	-
Cc1onc(-c2c(Cl)cccc2Cl)c1C(=O)NC(=S)Nc1sc2c(c1C(N)=O)CCC(C)C2 (configuration not stated)	-	34	-	-	-	-	28	-
Cc1c(C(=O)NCc2ccc3c(c2)OCO3)sc2nc(-c3ccc(F)cc3)cn12	-	37	-	-	-	-	-	-
Cc1ccc2c(c1)N1C(=O)c3ccccc3C1C1=C(CC(C)(C)CC1=O)N2 (configuration not stated)	-	93	-	-	-	-	-	-
Cc1nc(Nc2cccc(Cl)c2)c2oc3ccccc3c2n1	-	29	-	-	-	-	-	-
COCCOC(=O)c1c(NC(=O)CNc2ccc(C)c(F)c2)sc(C(N)=O)c1C	-	42	-	-	-	-	-	-
Cc1c(Cl)cccc1NC(=O)c1ccc(OCC(=O)NCc2ccccc2)cc1	-	33	-	-	-	-	44	-
CN(C)CCCN(C(=O)c1ccc2ccccc2c1)c1nc2cc3c(cc2s1)OCO3	-	-	-	-	-	-	.	.
C/C(=N/NC(=O)c1ccncc1)c1ccc(NC(=O)c2ccc(Cl)cc2Cl)cc1	-	37	-	-	-	-	31	-

Source: PubChem (several laboratories)
